# According to ChEMBL document CHEMBL4811254, “Beyond Basicity: Discovery of Nonbasic DENV-2 Protease Inhibitors with Potent Activity in Cell Culture” (J Med Chem, 2021):
# Active and inactive are the calls of the source.
# Assays:
# [1] = Passive membrane permeability of the compound in phosphate buffered saline assessed as concentration of the compound in acceptor plate at 200 uM incubated for 5 hrs by PAMPA assay based HPLC analysis; format: ADME
# In short: (§1)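 Precoated trilayer PAMPA, 5 h incubation. Acceptor and donor concentrations measured after 5 h. Permeability and mass retention calculated by a literature method.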
# [2] = Passive membrane permeability of the compound in phosphate buffered saline assessed as mass retention of the compound at 200 uM incubated for 5 hrs by PAMPA assay based HPLC analysis; format: ADME; in short: as §1
# [3] = Passive membrane permeability of the compound in phosphate buffered saline assessed as concentration of the compound in donor plate at 200 uM incubated for 5 hrs by PAMPA assay based HPLC analysis; format: ADME; in short: as §1
# [4] = Passive membrane permeability of the compound in phosphate buffered saline at 200 uM incubated for 5 hrs by PAMPA assay based HPLC analysis; format: ADME; conditions: PAMPA, read-out: permeability; in short: as §1
# [5] = molecular target: Genome polyprotein (dengue virus type 2) (UniProt P29990); assay: Inhibition of DENV2 NS2B-NS3 protease expressed in Escherichia coli BL21 lambda(DE3) using FRET substrate preincubated with enzyme for 15 mins in presence of detergent CHAPS followed by substrate addition for 15 mins by fluorescence based analysis; conditions: time 30.0 min
# [6] = molecular target: Prothrombin (Homo sapiens) (UniProt P00734); assay: Inhibition of thrombin in human plasma using Boc-Val-Pro-Arg-AMC as substrate at 25 uM preincubated with enzyme for 15 mins followed by substrate addition and measured for 15 mins by fluorimetric assay; format: cell-free; conditions: time 30.0 min
# Trypsin (Homo sapiens) = Trypsin (Homo sapiens) (UniProt P07477+P07478+P35030); assay: Inhibition of trypsin (unknown origin) using Boc-Val-Pro-Arg-AMC as substrate at 50 uM preincubated with enzyme for 15 mins followed by substrate addition and measured for 15 mins by fluorimetric assay; format: protein assay; conditions: time 30.0 min
# [7] = molecular target: Genome polyprotein (dengue virus type 2) (UniProt P29990); assay: Inhibition of NS2B-NS3 protease in DENV2proHeLa system assessed as inhibition of luciferase signal at 12.5 uM incubated for 24 hrs by luciferase reporter gene assay; format: cell-based; conditions: HeLa
# In short: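 Stable DENV2proHeLa cells seeded at 2 × 10⁴/well and dosed immediately, then incubated 24 h at 37 °C. Cells lysed 15 min at room temperature. Luciferase read with coelenterazine (2.75 μM in PBS) injection, luminescence 5 s. Triplicates; percent inhibition calculated relative to untreated control; background from cell-free wells.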
# Genome polyprotein = Genome polyprotein (dengue virus type 2, UniProt P29990); assay: Inhibition of NS2B-NS3 protease in DENV2proHeLa system assessed as inhibition of luciferase signal incubated for 24 hrs by luciferase reporter gene assay; format: cell-based, HeLa
# In short: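 HeLa cells stably carrying the reporter system, 2 × 10⁴ per well, given inhibitor at seeding and held 24 h at 37 °C. Cells lysed 15 min at room temperature. Luciferase read for 5 s after injecting coelenterazine (2.75 μM in PBS). Triplicate wells per concentration; percent inhibition taken against untreated cells. EC50/EC90 from 4-parameter dose-response fit, background from cell-free wells subtracted.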
# [8] = Cytotoxicity against human HeLa cells assessed as reduction in cell viability incubated for 24 hrs by CellTiter-Blue assay; format: cell-based
# In short: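 Viability by CellTiter-Blue in HeLa or Huh-7 cells exposed to compound dilutions. Plates run in parallel with the reporter assay (HeLa) or the virus titer assay (Huh-7).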
# [9] = molecular target: Genome polyprotein (West Nile virus) (UniProt P06935); assay: Inhibition of WNV NS2B-NS3 protease expressed in Escherichia coli BL21 lambda(DE3) using FRET substrate preincubated with enzyme for 15 mins in presence of detergent CHAPS followed by substrate addition for 15 mins by fluorescence based analysis; conditions: time 30.0 min
# Genome polyprotein (West Nile virus), sequence (P06935 whole entry): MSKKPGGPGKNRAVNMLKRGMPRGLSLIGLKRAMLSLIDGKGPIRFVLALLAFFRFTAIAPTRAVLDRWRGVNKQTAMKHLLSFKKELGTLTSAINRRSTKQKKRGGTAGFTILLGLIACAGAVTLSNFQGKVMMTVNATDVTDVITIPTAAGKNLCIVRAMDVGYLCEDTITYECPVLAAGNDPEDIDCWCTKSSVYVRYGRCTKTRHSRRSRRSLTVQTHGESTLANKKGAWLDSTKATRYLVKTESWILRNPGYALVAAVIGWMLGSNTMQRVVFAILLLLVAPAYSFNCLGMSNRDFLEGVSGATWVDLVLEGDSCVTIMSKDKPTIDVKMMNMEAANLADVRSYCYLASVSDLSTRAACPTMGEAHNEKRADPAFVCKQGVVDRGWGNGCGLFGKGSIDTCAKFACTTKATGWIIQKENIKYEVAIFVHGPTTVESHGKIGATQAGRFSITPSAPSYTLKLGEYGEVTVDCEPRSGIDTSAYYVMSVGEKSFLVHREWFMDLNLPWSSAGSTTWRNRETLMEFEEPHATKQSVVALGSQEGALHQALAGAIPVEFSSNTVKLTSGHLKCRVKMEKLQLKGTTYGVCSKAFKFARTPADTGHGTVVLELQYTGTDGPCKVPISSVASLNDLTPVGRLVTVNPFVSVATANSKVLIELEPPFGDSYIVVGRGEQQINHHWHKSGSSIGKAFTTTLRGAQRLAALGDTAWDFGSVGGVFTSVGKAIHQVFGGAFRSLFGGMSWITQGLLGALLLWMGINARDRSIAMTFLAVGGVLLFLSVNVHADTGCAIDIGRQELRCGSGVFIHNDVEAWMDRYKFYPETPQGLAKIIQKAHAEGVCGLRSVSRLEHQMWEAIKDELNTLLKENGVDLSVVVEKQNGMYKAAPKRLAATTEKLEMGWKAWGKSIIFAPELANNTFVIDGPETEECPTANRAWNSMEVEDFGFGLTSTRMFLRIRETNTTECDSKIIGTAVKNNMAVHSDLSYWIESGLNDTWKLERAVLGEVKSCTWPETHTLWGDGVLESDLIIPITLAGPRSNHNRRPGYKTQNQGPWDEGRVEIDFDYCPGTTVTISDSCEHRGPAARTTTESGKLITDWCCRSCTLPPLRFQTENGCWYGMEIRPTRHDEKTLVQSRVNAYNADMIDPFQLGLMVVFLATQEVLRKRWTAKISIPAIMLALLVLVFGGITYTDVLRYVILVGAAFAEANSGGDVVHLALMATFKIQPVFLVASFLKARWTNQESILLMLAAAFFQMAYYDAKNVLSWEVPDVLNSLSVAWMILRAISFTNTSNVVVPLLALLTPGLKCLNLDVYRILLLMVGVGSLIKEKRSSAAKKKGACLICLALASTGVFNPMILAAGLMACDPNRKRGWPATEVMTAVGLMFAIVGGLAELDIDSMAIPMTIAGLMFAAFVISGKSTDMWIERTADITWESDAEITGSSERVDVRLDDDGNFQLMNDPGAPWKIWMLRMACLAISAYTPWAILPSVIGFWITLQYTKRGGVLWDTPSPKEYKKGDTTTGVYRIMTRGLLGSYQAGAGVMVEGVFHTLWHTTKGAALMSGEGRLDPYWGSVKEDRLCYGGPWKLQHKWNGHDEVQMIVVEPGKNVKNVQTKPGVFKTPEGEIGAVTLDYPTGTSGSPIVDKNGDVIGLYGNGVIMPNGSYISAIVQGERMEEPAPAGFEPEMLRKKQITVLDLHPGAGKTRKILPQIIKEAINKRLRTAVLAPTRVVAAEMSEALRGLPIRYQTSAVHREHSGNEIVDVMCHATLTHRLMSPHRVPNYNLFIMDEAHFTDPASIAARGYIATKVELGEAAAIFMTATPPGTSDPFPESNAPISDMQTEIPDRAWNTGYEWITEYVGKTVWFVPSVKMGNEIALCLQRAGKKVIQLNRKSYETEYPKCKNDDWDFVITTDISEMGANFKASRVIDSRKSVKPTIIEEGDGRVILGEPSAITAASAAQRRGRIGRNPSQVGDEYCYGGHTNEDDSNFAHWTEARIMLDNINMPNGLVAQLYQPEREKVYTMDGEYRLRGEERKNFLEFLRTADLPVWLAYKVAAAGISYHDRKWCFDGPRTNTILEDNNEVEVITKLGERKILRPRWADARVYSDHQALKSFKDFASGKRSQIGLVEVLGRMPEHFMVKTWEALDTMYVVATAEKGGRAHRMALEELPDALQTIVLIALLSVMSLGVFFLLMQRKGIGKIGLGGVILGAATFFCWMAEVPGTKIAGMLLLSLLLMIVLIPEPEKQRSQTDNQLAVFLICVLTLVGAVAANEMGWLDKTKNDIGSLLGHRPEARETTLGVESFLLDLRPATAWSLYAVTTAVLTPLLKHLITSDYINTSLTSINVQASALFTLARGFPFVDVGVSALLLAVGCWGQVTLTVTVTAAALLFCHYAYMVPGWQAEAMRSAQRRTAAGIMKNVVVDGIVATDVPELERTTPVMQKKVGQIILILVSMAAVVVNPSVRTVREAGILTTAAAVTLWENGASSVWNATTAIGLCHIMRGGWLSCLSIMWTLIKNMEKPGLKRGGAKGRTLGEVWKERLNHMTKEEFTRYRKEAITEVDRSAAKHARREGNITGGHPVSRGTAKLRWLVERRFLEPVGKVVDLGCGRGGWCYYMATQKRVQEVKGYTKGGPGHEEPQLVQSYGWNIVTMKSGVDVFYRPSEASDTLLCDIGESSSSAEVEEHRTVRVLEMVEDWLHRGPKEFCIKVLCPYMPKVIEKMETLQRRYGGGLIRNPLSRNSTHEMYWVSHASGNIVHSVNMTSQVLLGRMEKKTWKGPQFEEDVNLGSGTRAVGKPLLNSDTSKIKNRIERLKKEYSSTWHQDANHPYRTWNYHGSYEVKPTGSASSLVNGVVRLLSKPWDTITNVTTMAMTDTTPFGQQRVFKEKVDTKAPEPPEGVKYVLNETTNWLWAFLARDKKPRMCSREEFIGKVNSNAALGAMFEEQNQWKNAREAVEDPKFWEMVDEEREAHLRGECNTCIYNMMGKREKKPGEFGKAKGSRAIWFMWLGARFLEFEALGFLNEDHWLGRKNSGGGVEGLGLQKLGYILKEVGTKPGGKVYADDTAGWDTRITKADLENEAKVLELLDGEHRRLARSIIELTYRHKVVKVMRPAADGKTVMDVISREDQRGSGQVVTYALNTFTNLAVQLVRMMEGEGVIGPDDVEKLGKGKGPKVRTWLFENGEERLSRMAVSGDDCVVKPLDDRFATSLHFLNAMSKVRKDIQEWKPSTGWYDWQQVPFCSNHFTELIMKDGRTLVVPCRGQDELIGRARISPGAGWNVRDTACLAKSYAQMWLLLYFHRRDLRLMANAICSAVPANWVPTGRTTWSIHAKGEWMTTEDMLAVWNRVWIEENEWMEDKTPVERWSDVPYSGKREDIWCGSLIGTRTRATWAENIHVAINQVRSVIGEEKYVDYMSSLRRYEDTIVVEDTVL
SMILES,Activity [1],Activity [2],Activity [3],"Papp at 5 h, 200 µM [4]",inhibition [5],inhibition [6],inhibition (Trypsin (Homo sapiens)),inhibition [7],EC50 (Genome polyprotein),CC50 at 24 h [8],inhibition [9]
O=C1NC(=O)C(c2ccccc2)(c2ccccc2)N1 [PHENYTOIN],25 µM,8.7%,166 µM,5.7 ×10⁻⁶ cm/s,,,,,,,
CCCCCC(=O)N[C@H](C(=O)NCc1ccc(C(N)=O)cc1)c1ccc(OCc2cccc(OC)c2)cc1,,,,,Active,inactive,inactive,61%,7.3 µM,> 100 µM,
CCCCCC(=O)N[C@H](C(=O)Nc1cccc(C(N)=O)c1)c1ccc(OCc2c(Cl)cccc2Cl)cc1,,,,,Active,inactive,inactive,65%,2.4 µM,> 50 µM,
NC(=O)c1cccc(NC(=O)[C@@H](NC(=O)c2cccc(Oc3ccccc3)c2)c2ccc(OCc3ccccc3)cc2)c1,,,,,Active,inactive,inactive,84%,1.7 µM,> 100 µM,
NC(=O)c1cccc(NC(=O)[C@@H](NC(=O)c2ccc(Oc3ccccc3)cc2)c2ccc(OCc3c(Cl)cccc3Cl)cc2)c1,,,,,Active,inactive,inactive,71%,2.2 µM,> 50 µM,
CCCCCC(=O)N[C@@H](C(=O)NCc1ccc(C(N)=O)cc1)c1ccc(OCc2ccc(Cl)c(Cl)c2)cc1,,,,,Active,inactive,inactive,19%,,> 50 µM,
CCCCCCCC(=O)N[C@H](C(=O)NCc1ccc(C(N)=O)cc1)c1ccc(OCc2ccccc2)cc1,,,,,,inactive,inactive,56%,,> 50 µM,Active
NC(=O)c1ccc(CNC(=O)[C@@H](NC(=O)Cc2ccc(-c3ccccc3)cc2)c2ccc(OCc3ccccc3)cc2)cc1,,,,,Active,inactive,inactive,25%,,> 50 µM,
CCCC[C@H](NC(C)=O)C(=O)N[C@H](C(=O)NCc1ccc(C(N)=O)cc1)c1ccc(OCc2ccccc2)cc1,,,,,Active,inactive,inactive,16%,,> 50 µM,
CCCCCC(=O)N[C@H](C(=O)N1CCC(C(=O)Nc2ccccc2)CC1)c1ccc(OCc2ccccc2)cc1,,,,,Active,inactive,inactive,35%,20 µM,> 50 µM,
NC(=O)c1cccc(NC(=O)[C@@H](NC(=O)c2ccc3c(c2)OCCO3)c2ccc(OCc3ccccc3)cc2)c1,,,,,Active,inactive,inactive,69%,5.4 µM,> 100 µM,
CCCCCC(=O)N[C@H](C(=O)NCc1ccc(C(N)=O)cc1)c1ccc(OCc2ccc(C(F)(F)F)cc2)cc1,,,,,,inactive,inactive,53%,9.8 µM,> 100 µM,
CCCCCC(=O)N[C@H](C(=O)Nc1cccc(C(N)=O)c1)c1ccc(OCc2ccccc2)cc1,,,,,Active,inactive,inactive,76%,4.6 µM,> 50 µM,
CCCCCCN[C@H](C(=O)NCc1ccc(C(N)=O)cc1)c1ccc(OCc2ccccc2)cc1,,,,,Active,inactive,inactive,19%,,> 50 µM,
Cn1c(=O)c2c(ncn2C)n(C)c1=O [CAFFEINE],33 µM,2.4%,173 µM,7.3 ×10⁻⁶ cm/s,,,,,,,
NC(=O)c1cccc(NC(=O)[C@@H](NC(=O)c2ccc(Oc3ccccc3)cc2)c2ccc(Oc3ccccc3)cc2)c1,,,,,,inactive,inactive,73%,2.9 µM,> 50 µM,

SMILES,Activity [1],Activity [2],Activity [3],"Papp at 5 h, 200 µM [4]",inhibition [5],inhibition [6],inhibition (Trypsin (Homo sapiens)),inhibition [7],EC50 (Genome polyprotein),CC50 at 24 h [8],inhibition [9]
NC(=O)c1ccc(CNC(=O)[C@@H](NC(=O)c2cc3ccccc3s2)c2ccc(OCc3ccccc3)cc2)cc1,,,,,,inactive,inactive,71%,6.6 µM,> 50 µM,
CCCCCC(=O)N[C@H](C(=O)NNc1ccc(C(N)=O)cc1)c1ccc(OCc2ccccc2)cc1,,,,,Active,inactive,inactive,60%,8.7 µM,> 25 µM,
NC(=O)N1c2ccccc2C=Cc2ccccc21 [CARBAMAZEPINE],42 µM,-7.6%,187 µM,8.9 ×10⁻⁶ cm/s,,,,,,,
COc1cccc(COc2ccc([C@H](NC(=O)c3ccc(Oc4ccccc4)cc3)C(=O)Nc3cccc(C(N)=O)c3)cc2)c1,,,,,,inactive,inactive,73%,2.1 µM,> 100 µM,
CCCCCC(=O)N[C@H](C(=O)NCc1ccc(C(=O)NN)cc1)c1ccc(OCc2ccccc2)cc1,,,,,Active,inactive,inactive,,,,
CCCCCCC(=O)N[C@H](C(=O)NCc1ccc(C(N)=O)cc1)c1ccc(OCc2ccccc2)cc1,,,,,Active,inactive,inactive,52%,7.9 µM,> 50 µM,
Cc1ccc(C)c(OCCCC(C)(C)C(=O)N[C@H](C(=O)Nc2cccc(C(N)=O)c2)c2ccc(OCc3ccccc3)cc2)c1,,,,,,inactive,inactive,82%,1.7 µM,> 25 µM,
CCCCCC(=O)N[C@H](C(=O)NCc1ccc(C(N)=O)cc1)c1ccc(OCc2ccc(O)cc2)cc1,,,,,Active,inactive,inactive,43%,,> 50 µM,
NC(=O)c1cccc(NC(=O)[C@@H](NC(=O)c2cccc(C(=O)N3CCOCC3)c2)c2ccc(OCc3ccccc3)cc2)c1,,,,,,inactive,inactive,35%,23 µM,> 100 µM,
CCCCCC(=O)N[C@H](C(=O)NCc1ccc(C(N)=O)cc1)c1ccc(OCc2ccc(C(C)(C)C)cc2)cc1,,,,,Active,inactive,inactive,< 10%,,> 12.5 µM,
NCc1ccc(C(=O)N[C@H](C(=O)NCc2ccc(C(N)=O)cc2)c2ccc(OCc3ccccc3)cc2)cc1,,,,,,inactive,inactive,24%,29 µM,> 50 µM,
COc1cccc(COc2ccc([C@H](NC(=O)c3ccc(C(=O)c4ccccc4)cc3)C(=O)Nc3cccc(C(N)=O)c3)cc2)c1,,,,,Active,inactive,inactive,79%,1.2 µM,> 100 µM,
CCCCC(=O)N[C@H](C(=O)NCc1ccc(C(N)=O)cc1)c1ccc(OCc2ccccc2)cc1,,,,,,inactive,inactive,38%,14 µM,> 100 µM,
NC(=O)c1cccc(NC(=O)[C@@H](NC(=O)c2ccc3ccccc3c2)c2ccc(OCc3ccccc3)cc2)c1,,,,,,inactive,inactive,71%,4.5 µM,> 100 µM,
CCCCCC(=O)N[C@H](C(=O)N1CCCCC1)c1ccc(OCc2ccccc2)cc1,,,,,,inactive,inactive,58%,13 µM,29 µM,
